# From PMC5508980 (Molecular nutrition & food research, 2017)
# Tests used:
# recombinant HDAC3 = recombinant HDAC3 (Homo sapiens, UniProt O15379); test: Recombinant HDAC activity assay; assay type: biochemical; conditions: for % HDAC activity, Class I HDACs, 3: recombinant protein incubated with 50 µM compound, 2 hrs
# recombinant HDAC1 = recombinant HDAC1 (Homo sapiens, UniProt Q13547); test: Recombinant HDAC activity assay; assay type: biochemical; conditions: for % HDAC activity, Class I HDACs, 1: recombinant protein incubated with 50 µM compound, 2 hrs
# recombinant HDAC1, sequence (Q13547 whole entry): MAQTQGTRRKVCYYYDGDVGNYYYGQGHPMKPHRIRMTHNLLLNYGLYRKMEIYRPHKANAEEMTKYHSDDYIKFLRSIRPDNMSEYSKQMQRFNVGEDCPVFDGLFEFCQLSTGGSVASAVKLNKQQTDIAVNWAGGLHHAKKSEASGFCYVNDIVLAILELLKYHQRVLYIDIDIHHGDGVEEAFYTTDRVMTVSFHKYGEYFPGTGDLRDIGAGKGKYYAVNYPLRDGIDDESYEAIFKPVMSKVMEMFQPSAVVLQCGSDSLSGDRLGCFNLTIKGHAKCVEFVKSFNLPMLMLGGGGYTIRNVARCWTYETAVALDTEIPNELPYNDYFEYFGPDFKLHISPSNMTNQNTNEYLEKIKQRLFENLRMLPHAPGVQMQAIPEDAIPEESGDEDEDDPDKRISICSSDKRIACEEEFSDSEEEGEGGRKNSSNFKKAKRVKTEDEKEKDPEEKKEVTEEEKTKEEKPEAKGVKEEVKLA
# Class I HDAC = test: HDAC activity assay, class I substrate, bovine heart tissue lysate; assay type: biochemical; conditions: 2 hours treatment
# Summary of the method: (§1)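 Bovine heart lysate prepared in PBS pH 7.4 with 0.5% Triton X-100, 300 mM NaCl and protease/phosphatase inhibitors, then clarified; 30 µg protein/well in PBS. Test compound at semi-log increasing concentrations for 2 h, then class-specific AMC-acyl-lysine substrate (1 mM DMSO stock) for 2 h at 37 °C.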
# recombinant HDAC8 = biological target: T1, recombinant HDAC8 (Homo sapiens, UniProt Q9BY41); test: Recombinant HDAC activity assay; assay type: biochemical; conditions: for % HDAC activity, Class I HDACs, 8: recombinant protein incubated with 50 µM compound, 2 hrs
# T1 sequence (Q9BY41 1-377): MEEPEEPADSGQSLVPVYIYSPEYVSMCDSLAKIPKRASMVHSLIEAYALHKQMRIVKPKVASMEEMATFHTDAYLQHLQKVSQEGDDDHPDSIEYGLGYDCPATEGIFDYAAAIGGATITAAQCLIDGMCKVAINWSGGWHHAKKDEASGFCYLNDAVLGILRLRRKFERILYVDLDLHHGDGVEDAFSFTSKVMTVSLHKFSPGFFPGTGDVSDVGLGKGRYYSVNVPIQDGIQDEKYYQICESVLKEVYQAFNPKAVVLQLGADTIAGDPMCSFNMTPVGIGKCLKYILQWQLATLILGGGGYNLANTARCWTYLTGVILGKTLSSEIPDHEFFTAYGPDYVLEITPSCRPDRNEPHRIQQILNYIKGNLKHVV
# recombinant HDAC7 = biological target: T2, recombinant HDAC7 (Homo sapiens, UniProt Q8WUI4); test: Recombinant HDAC activity assay; assay type: biochemical; conditions: recombinant protein incubated with 50 µM compound, 2 hrs
# T2 sequence (Q8WUI4 1-952): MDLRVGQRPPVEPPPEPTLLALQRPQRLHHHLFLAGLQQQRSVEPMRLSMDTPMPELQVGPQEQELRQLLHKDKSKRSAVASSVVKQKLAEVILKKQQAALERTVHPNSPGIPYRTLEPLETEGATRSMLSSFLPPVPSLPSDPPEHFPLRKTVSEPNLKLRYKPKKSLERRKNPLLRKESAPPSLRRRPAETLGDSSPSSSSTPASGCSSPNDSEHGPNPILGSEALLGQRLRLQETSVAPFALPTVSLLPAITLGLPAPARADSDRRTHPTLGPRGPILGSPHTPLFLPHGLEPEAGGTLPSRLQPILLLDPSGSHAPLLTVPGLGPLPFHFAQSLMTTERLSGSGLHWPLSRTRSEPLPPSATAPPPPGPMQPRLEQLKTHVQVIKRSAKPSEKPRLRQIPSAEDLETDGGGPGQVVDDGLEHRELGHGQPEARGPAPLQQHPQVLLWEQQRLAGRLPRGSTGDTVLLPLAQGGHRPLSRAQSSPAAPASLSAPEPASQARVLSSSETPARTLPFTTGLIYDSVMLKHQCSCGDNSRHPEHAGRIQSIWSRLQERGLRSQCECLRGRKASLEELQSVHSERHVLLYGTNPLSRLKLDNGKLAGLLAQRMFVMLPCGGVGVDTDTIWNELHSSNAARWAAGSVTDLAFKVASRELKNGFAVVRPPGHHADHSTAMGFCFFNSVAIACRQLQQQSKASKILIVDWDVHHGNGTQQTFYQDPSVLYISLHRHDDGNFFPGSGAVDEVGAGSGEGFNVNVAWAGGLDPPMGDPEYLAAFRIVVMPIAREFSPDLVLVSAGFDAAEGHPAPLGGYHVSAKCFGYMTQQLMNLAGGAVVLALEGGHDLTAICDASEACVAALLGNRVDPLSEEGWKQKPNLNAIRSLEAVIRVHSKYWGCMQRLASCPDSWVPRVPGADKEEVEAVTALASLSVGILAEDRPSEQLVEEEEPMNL
# recombinant HDAC2 = recombinant HDAC2 (Homo sapiens, UniProt Q92769); test: Recombinant HDAC activity assay; assay type: biochemical; conditions: recombinant protein incubated with 50 µM compound, 2 hrs
# recombinant HDAC2, sequence (Q92769 whole entry): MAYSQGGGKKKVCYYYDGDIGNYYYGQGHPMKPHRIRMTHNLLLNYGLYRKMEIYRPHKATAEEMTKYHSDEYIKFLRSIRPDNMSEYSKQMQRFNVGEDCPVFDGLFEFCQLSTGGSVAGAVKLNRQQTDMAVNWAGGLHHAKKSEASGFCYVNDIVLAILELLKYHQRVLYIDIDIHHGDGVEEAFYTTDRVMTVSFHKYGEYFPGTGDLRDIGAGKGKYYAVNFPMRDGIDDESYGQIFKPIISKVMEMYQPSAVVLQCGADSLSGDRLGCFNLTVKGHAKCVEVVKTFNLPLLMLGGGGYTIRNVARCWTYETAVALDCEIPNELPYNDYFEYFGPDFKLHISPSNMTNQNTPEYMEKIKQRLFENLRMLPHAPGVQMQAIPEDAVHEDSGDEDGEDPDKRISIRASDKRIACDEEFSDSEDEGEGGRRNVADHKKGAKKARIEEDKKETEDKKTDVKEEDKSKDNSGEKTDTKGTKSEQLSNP
# recombinant HDAC9 = recombinant HDAC9 (Homo sapiens, UniProt Q9UKV0); test: Recombinant HDAC activity assay; assay type: biochemical
# recombinant HDAC9, sequence (Q9UKV0 whole entry): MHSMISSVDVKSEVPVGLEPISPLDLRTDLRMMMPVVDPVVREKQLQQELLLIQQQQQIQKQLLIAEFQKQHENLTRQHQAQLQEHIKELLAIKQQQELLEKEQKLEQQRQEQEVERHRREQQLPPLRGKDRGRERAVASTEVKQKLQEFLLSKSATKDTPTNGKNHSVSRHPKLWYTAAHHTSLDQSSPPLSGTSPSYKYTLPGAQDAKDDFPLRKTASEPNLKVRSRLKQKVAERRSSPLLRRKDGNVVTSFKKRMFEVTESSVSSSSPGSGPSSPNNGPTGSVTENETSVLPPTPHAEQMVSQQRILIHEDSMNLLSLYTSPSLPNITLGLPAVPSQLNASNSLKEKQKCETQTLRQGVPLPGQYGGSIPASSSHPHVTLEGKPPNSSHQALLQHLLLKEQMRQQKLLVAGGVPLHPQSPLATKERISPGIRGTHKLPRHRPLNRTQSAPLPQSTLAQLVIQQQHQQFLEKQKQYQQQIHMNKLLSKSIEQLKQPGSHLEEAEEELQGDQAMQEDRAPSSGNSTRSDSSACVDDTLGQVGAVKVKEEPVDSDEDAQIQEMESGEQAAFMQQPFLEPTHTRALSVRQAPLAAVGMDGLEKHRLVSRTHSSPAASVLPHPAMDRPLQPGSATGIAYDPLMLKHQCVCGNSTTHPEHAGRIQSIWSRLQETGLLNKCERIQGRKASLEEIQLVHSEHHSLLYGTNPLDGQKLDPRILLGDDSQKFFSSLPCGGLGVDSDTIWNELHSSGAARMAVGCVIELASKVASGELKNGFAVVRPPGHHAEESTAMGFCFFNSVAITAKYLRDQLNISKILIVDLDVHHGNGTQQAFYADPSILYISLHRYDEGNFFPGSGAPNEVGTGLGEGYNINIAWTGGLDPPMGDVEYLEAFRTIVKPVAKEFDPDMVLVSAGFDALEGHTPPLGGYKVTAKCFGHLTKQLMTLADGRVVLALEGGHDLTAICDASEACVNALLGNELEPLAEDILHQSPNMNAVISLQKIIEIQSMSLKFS
# recombinant HDAC5 = recombinant HDAC5 (Homo sapiens, UniProt Q9UQL6); test: Recombinant HDAC activity assay; assay type: biochemical
# recombinant HDAC5, sequence (Q9UQL6 whole entry): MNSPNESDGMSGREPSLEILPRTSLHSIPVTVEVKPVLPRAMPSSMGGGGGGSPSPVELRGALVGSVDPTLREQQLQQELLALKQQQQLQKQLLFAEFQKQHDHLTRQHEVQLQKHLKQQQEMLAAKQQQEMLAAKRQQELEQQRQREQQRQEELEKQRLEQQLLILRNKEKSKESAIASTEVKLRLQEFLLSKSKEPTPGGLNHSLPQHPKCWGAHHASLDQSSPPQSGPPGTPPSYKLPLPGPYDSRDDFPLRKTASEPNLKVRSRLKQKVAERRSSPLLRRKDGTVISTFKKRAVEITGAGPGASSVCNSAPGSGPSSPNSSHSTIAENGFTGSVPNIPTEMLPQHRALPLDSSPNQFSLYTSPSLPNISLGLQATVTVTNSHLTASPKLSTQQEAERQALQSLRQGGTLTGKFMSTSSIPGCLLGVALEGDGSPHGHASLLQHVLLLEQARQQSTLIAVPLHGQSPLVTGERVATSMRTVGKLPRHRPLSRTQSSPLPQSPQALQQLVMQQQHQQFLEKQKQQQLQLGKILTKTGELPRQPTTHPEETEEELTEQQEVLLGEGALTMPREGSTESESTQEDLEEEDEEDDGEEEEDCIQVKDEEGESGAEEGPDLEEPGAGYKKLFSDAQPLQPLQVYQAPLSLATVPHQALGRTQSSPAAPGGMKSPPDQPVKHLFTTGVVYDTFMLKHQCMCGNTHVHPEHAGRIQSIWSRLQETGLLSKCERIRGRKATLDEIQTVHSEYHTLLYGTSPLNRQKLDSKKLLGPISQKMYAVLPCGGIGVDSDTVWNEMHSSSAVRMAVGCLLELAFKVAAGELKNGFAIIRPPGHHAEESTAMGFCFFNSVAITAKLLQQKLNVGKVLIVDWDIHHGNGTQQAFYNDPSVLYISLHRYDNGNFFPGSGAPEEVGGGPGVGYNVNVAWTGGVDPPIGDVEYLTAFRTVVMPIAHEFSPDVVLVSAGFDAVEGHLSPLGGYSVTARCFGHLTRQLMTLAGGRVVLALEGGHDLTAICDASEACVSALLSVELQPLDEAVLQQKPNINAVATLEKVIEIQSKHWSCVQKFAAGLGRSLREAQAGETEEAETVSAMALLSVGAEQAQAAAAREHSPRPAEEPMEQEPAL
# recombinant HDAC10 = biological target: T3, recombinant HDAC10 (Homo sapiens, UniProt Q969S8); test: Recombinant HDAC activity assay; assay type: biochemical
# T3 sequence (Q969S8 1-669): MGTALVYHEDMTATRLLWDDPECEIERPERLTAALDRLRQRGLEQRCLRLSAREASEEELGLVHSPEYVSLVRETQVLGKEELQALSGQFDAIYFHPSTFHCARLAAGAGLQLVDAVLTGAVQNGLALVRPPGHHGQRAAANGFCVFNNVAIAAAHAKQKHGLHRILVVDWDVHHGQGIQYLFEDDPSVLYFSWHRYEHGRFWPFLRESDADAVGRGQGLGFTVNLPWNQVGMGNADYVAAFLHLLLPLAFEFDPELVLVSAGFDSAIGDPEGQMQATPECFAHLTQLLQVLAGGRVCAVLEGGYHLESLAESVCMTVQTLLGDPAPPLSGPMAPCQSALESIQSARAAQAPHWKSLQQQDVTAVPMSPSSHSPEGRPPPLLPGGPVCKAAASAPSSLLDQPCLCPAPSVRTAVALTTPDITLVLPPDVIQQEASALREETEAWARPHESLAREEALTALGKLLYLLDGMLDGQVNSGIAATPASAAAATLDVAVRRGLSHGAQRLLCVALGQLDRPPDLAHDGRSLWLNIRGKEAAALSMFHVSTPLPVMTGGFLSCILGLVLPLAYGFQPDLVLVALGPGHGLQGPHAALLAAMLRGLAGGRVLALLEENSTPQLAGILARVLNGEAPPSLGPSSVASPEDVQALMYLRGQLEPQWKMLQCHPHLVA
# [1] = system: HDAC activity in bovine cardiac tissue; test: Natural product library screen with class-selective HDAC substrates; assay type: biochemical; conditions: 2 hours treatment
# Summary of the method: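 The screen covered 131 natural compounds against bovine cardiac tissue lysate at 30 µg protein/well in PBS (pH 7.4 lysis buffer with Triton X-100 and NaCl). Test compound for 2 h, then separate class I, IIa or IIb fluorogenic acyl-lysine-AMC substrates for 2 h at 37 °C. Developer (Triton X-100, 3 µM TSA, 0.75 mg/ml trypsin) for 20 min; fluorescence read at 360/460 nm.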
# H9c2 cells = test: Acetyl-H3K9/14 immunoblot of whole cell extract; assay type: cell-based, rat; conditions: H9c2 myocytes, 50 µM, 2 hours
# Summary of the method: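 H9c2 cells were grown in DMEM with 10% FBS and treated at 90% confluence for 2 h with test compound or DMSO, with TSA as positive control. Washed in ice-cold PBS, lysed in PBS pH 7.4 with 0.5% Triton X-100 and 300 mM NaCl plus inhibitors, sonicated and clarified. SDS-PAGE, nitrocellulose, acetyl-H3K9/14 and total H3 antibodies, chemiluminescence; densitometry; ANOVA with Tukey.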
# recombinant HDAC4 = recombinant HDAC4 (Homo sapiens, UniProt P56524); test: Recombinant HDAC activity assay; assay type: biochemical
# recombinant HDAC4, sequence (P56524 whole entry): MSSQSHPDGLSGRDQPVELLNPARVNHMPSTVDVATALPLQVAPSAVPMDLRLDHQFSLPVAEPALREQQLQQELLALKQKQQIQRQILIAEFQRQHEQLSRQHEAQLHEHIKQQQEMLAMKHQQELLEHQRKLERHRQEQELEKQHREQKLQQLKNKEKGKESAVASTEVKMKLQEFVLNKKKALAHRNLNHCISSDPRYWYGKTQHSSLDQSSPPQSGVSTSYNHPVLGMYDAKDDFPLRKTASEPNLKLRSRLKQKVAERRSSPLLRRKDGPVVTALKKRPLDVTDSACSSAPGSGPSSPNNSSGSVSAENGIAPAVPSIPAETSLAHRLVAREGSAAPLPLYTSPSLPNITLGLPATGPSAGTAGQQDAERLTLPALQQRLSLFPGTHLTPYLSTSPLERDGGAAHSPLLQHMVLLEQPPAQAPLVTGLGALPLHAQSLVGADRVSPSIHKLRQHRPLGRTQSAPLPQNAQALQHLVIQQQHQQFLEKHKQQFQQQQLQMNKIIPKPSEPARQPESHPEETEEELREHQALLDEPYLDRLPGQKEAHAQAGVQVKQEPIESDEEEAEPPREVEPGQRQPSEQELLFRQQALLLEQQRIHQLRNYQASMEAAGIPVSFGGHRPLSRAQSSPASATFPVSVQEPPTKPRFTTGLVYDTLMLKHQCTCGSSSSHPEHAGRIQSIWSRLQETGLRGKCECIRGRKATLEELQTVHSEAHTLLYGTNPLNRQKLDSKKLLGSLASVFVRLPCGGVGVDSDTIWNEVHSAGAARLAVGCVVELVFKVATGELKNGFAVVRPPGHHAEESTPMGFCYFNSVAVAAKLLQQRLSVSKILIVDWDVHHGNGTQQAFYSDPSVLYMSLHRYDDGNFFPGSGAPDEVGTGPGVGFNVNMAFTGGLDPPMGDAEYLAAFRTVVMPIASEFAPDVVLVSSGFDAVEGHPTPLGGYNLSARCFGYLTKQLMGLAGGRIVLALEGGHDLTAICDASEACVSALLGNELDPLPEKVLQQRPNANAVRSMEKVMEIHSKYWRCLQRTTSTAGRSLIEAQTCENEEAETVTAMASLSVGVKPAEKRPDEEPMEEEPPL
# Class IIb HDAC = test: HDAC activity assay, class IIb substrate, bovine heart tissue lysate; assay type: biochemical; conditions: 2 hours treatment
# Summary of the method: as §1
# Class IIa HDAC = test: HDAC activity assay, class IIa substrate, bovine heart tissue lysate; assay type: biochemical; conditions: 2 hours treatment
# Summary of the method: as §1
# recombinant HDAC6 = biological target: T4, recombinant HDAC6 (Homo sapiens, UniProt Q9UBN7); test: Recombinant HDAC activity assay; assay type: biochemical; conditions: recombinant protein incubated with 50 µM compound, 2 hrs
# T4 sequence (Q9UBN7 1-1215): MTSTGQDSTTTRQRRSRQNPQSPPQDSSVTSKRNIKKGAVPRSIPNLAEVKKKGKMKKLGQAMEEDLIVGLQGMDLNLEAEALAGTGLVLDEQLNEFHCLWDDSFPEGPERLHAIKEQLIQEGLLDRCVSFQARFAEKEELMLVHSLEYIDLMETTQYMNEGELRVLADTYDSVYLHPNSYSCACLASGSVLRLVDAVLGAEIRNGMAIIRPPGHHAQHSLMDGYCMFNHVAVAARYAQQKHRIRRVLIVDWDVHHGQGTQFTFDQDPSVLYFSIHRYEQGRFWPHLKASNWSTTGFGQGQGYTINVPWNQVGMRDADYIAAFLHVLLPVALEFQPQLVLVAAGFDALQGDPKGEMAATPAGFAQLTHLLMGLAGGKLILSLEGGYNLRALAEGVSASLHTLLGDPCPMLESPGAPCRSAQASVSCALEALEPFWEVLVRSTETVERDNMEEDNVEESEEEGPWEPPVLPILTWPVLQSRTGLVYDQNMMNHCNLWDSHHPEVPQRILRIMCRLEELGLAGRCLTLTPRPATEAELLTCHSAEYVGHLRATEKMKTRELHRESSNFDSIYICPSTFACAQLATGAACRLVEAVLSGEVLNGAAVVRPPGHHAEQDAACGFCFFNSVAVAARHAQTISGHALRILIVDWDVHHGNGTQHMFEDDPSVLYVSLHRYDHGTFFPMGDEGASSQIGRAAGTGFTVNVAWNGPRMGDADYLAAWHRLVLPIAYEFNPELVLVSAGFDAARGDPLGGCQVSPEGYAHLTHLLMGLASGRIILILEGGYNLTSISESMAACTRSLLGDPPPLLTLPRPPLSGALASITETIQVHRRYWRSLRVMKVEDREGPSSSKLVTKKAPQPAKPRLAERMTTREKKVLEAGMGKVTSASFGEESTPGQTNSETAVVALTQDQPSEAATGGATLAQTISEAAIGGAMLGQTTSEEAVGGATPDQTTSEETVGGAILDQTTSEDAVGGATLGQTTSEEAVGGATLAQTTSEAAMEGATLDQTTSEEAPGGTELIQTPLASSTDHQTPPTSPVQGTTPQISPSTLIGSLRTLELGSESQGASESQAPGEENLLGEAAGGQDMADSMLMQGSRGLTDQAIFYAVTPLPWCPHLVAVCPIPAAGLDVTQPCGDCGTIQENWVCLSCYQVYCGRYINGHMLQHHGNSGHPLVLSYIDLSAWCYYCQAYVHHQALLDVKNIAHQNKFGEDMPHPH
# [2] = recombinant protein incubated with 50 µM compound, 2 hrs
# recombinant HDAC3, sequence (O15379 whole entry): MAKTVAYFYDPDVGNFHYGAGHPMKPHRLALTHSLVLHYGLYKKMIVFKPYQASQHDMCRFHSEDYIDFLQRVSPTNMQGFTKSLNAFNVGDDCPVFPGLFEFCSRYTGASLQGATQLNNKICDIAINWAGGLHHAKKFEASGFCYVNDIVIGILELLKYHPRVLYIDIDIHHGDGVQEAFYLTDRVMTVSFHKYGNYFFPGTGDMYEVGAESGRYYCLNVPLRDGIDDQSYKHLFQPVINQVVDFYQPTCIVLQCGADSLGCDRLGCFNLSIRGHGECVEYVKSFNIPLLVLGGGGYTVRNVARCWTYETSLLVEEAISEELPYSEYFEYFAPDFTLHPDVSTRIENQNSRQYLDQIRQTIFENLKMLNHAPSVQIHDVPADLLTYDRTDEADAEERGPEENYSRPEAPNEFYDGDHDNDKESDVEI
# recombinant HDAC3, sequence (Q9Y618 395-489 partner limits assumed): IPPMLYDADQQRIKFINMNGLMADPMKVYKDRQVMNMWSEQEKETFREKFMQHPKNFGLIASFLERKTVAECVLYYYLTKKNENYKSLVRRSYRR
compound,measurement,setting,value
COc1cc2c(cc1OC)-c1cc3ccc(OC)c(OC)c3c[n+]1CC2 [Palmatine],"% HDAC activity, Class I HDACs, 3",recombinant HDAC3,47.1%
same,"% HDAC activity, Class I HDACs, 1",recombinant HDAC1,44.8%
same,"class I HDAC activity, effect in words",Class I HDAC,only inhibit class I HDAC activity
same,"% HDAC activity, Class I HDACs, 8",recombinant HDAC8,40.9%
same,"% HDAC activity, Class IIa HDACs, 7",recombinant HDAC7,-
same,"% HDAC activity, Class I HDACs, 2",recombinant HDAC2,17.5%
O=c1c(O)c(-c2ccc(O)c(O)c2)oc2cc(O)cc(O)c12 [Quercetin dihydrate],remaining activity at 50 µM,"recombinant HDAC3; 2 h, read-out: % HDAC activity, Class I HDACs, 3",63.6%
same,remaining activity at 50 µM,"recombinant HDAC1; 2 h, read-out: % HDAC activity, Class I HDACs, 1",72.7%
same,remaining activity at 50 µM,"recombinant HDAC9; 2 h, read-out: % HDAC activity, Class IIa HDACs, 9",70.8%
same,remaining activity at 50 µM,"recombinant HDAC8; 2 h, read-out: % HDAC activity, Class I HDACs, 8",64%
same,remaining activity at 50 µM,"recombinant HDAC5; 2 h, read-out: % HDAC activity, Class IIa HDACs, 5",78.2%
same,remaining activity at 50 µM,"recombinant HDAC10; 2 h, read-out: % HDAC activity, Class IIb HDACs, 10",68%
same,"% HDAC activity, Class IIa HDACs, 7",recombinant HDAC7,-
same,"catalytic HDAC activity across class I, IIa and IIb substrates, effect in words",[1],dose-dependent pan-HDAC inhibition
same,acetylation of histone 3 on lysine 9/14 (Ac-H3 K9/14) via immunoblot,H9c2 cells,increased
same,remaining activity at 50 µM,"recombinant HDAC4; 2 h, read-out: % HDAC activity, Class IIa HDACs, 4",89.8%
"CN1CCc2c(c3ccccc3n2Cc2ccc(C(=O)NO)cc2)C1 [TubA, Tubastatin A, reference compound]","class IIb HDAC activity, effect in words",Class IIb HDAC,only inhibited class IIb HDAC activity
DPAH,"class IIa HDAC activity, effect in words",Class IIa HDAC,only inhibited class IIa HDAC activity
Myricitrin,"% HDAC activity, Class I HDACs, 3",recombinant HDAC3,67.7%
same,"% HDAC activity, Class I HDACs, 1",recombinant HDAC1,75.1%
same,"% HDAC activity, Class IIa HDACs, 9",recombinant HDAC9; [2],69.3%
same,"% HDAC activity, Class I HDACs, 8",recombinant HDAC8,65.4%
same,"% HDAC activity, Class IIa HDACs, 5",recombinant HDAC5; [2],68.3%
same,"% HDAC activity, Class IIb HDACs, 10",recombinant HDAC10; [2],67.0%
same,"% HDAC activity, Class IIa HDACs, 7",recombinant HDAC7,-
same,"% HDAC activity, Class IIa HDACs, 4",recombinant HDAC4; [2],93.5%
same,"% HDAC activity, Class IIb HDACs, 6",recombinant HDAC6,87.2%
